MrgX1 ag = agonists of human MrgX1 receptor, primary screen, HEK293 cells, Fluo-4 calcium flux | AID 588627, 2011 | B-score at 10 µM | 310,000 compounds, 0.44% hits | Mas-related G-protein coupled receptor member X1 (Homo sapiens), Q96LB2 | Fluo-4 calcium fluorescence, agonist mode; active compounds read high;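 active = calcium response B-score plate-corrected fluorescence ratio at least 3 library SD, with starting fluorescence B-score inside 5 SD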
Target sequence (Q96LB2 whole entry, looked up): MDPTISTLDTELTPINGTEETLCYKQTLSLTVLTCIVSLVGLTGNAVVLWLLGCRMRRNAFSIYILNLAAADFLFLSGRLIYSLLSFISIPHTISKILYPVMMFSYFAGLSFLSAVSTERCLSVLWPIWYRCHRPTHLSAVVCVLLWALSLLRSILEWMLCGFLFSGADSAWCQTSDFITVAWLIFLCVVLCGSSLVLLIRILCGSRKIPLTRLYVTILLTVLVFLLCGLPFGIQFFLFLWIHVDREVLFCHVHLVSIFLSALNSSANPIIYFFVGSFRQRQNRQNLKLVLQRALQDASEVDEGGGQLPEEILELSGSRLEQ
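Material: MrgX1-expressing HEK293 cells / Dosing: compound as first of three additions / Incubation: overnight seeding, then 1 h dark dye loading / Signal: Fluo-4 NW calcium fluorescence / Evaluation: B-scored fluorescence response ratio / Benchmarks: positive and negative control wells on each plate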
MrgX1 antag = antagonists of human MrgX1 receptor, primary screen, HEK293 cells, Fluo-4 calcium flux; Mas-related G-protein coupled receptor member X1 (Homo sapiens), Q96LB2; BAM8-22 antagonism; active compounds read low; B-score at 10 µM; 310,000 compounds, 1.3% hits;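 active = calcium-response B-score plate-corrected more than 3 library SD below zero, starting fluorescence within 5 deviations, no agonist response on first addition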;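 note: peak minus trough fluorescence over baseline after final BAM8-22 challenge near maximal dose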
MrgX1 PAM = positive allosteric modulators of MrgX1, primary screen, HEK293 cells, Fluo-4 calcium flux. FDSS; active compounds read high. AID 588675, 2011. Mas-related G-protein coupled receptor member X1 (Homo sapiens), Q96LB2. B-score at 10 µM. 310,000 compounds, 0.63% hits;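 active = plate-corrected calcium response at least 3 library SD above typical, normal starting fluorescence, not activating the receptor alone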;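 note: compound read alongside a low EC10 to EC30 dose of BAM8-22 agonist; peak minus trough fluorescence over baseline measured at the second addition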
RGS4 act = RGS4 potentiators or activators, primary screen, cell-based, HEK293 M3R inducible RGS4, calcium flux. 310,000 compounds, 0.92% hits. B-score at 10 µM. carbachol calcium flux Fluo4; active compounds read low;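 active = B-score of the integrated calcium signal more than 4 SD below the library mean, with starting fluorescence not abnormally high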;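 note: negative B-score means reduced calcium response which marks RGS4 activation or potentiation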
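Assay system: Inducible-RGS4 HEK293 cells carrying M3 receptor | Schedule: Compound preincubation 20 min at room temperature before agonist | Signal: Kinetic calcium fluorescence imaging with Fluo4-AM dye, 2 µM | Read-out basis: B score from integrated fluorescence ratio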
RGS4 block = RGS4 inhibitors, primary screen, cell-based, HEK293 M3R inducible RGS4, calcium flux | Regulator of G-protein signaling 4 (Homo sapiens), P49798 | Fluo-4 calcium flux; active compounds read high; triggered by carbachol at its EC20 | B-score at 10 µM | 310,000 compounds, 0.45% hits;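 active = B-score, a plate-corrected calcium signal, over three deviations above library mean, with baseline fluorescence within five deviations of library mean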;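 note: RGS4 expression induced by doxycycline in cells with stable M3 receptor; B-score is computed from the integrated fluorescence ratio over baseline after carbachol; higher B-score means a larger calcium signal and so more RGS4 inhibition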
Target sequence (P49798 whole entry, looked up): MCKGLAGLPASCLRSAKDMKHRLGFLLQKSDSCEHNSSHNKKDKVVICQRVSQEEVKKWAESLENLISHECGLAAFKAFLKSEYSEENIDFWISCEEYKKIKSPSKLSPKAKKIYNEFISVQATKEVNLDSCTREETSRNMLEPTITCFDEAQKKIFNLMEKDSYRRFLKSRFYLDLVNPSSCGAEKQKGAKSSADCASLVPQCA
MrgX1 PAM conf = MrgX1 positive allosteric modulators, duplicate retest, confirmation, HEK293 cells, Fluo-4 calcium flux; Fluo-4 calcium fluorescence, FDSS; 1,200 compounds, 13% hits; activation (ratio percentage), % at 10 µM; AID 602413, 2012; shares compounds with MrgX1 PAM;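 active = ratio at least 3 SD above the weak peptide control, stable starting fluorescence, no direct agonism earlier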;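 note: compound followed by low BAM8-22 agonist challenge near EC20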
HEK293 Ca flux = nonspecific calcium signal in parental HEK293, confirmation, counter-screen for MrgX1 antagonist project, parental HEK293 cells, Fluo-4 calcium flux | fluorescence ratio F(max-min)/F0 at 10 µM | AID 624111, 2012 | shares compounds with MrgX1 antag | Fluo-4 calcium fluorescence, FDSS | 4,000 compounds, 2% hits;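 active = duplicate-averaged calcium fluorescence ratio at least three times the standard deviation of buffer wells, a nonspecific response in parental cells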
HEK293 Ca counter = calcium response in parental HEK293 cells, primary screen, counter-screen for MrgX1 allosteric activator project, cell-based, Fluo-4 calcium flux, duplicate; shares compounds with MrgX1 antag; 4,000 compounds, 0.4% hits; AID 624114, 2012; fluorescence ratio F(max-min)/F0 at 10 µM; Fluo-4 fluorescence ratio; active compounds read high;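 active = calcium fluorescence ratio, averaged over duplicates, at least 3 SD of the buffer-well ratio, meaning a nonspecific response in receptor-free cells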;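 note: untransfected parental HEK293 lacking MrgX1 used as counterscreen for MrgX1 allosteric activators; fluorescence change taken during the second addition on a kinetic imager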
HEK293 Ca cntr2 = calcium response in parental HEK293 cells, primary screen, counter-screen for MrgX1 agonist project, cell-based, Fluo-4 calcium flux, duplicate, agonist mode. Fluo-4 calcium fluorescence (FDSS); active compounds read high. 4,000 compounds, 8.7% hits. shares compounds with MrgX1 antag. fluorescence ratio F(max-min)/F0 at 10 µM;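 active = calcium fluorescence ratio at least three times the spread of buffer wells, meaning a non-specific response in parental cells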
* marks the source's active call; other numbers are inactive results. Shown are actives, neighbours in structure and some others; about 3.5% of the full set was active somewhere.

What do the screens show for `C=CCn1c(-c2ccc(OC)c(OC)c2)n[nH]c1=S`?
MrgX1 ag: inactive; MrgX1 antag: inactive; MrgX1 PAM: inactive; RGS4 act: inactive; RGS4 block: inactive

Results for O=C(CSC1=NCCN1)NC(c1ccccc1)c1ccccc1 ?
MrgX1 ag: inactive; MrgX1 antag: inactive; MrgX1 PAM: 13*; RGS4 act: inactive; RGS4 block: inactive; MrgX1 PAM conf: inactive; HEK293 Ca flux: inactive; HEK293 Ca counter: inactive; HEK293 Ca cntr2: inactive

What do the screens show for `CCOC(=O)C1(CCCc2ccccc2)CCN(C(=O)CCC2=NNC(=O)CC2)CC1`?
MrgX1 ag: inactive; MrgX1 antag: inactive; MrgX1 PAM: inactive; RGS4 act: inactive; RGS4 block: inactive

How did COc1ccc(NS(=O)(=O)c2cccc(C(=O)N3CCC3)c2)cc1 do in these assays?
MrgX1 ag: inactive; MrgX1 antag: inactive; MrgX1 PAM: inactive; RGS4 act: inactive; RGS4 block: inactive

How did Cc1ccc(NC(=O)COC(=O)c2ccc(=O)n(Cc3ccccc3)n2)cc1F do in these assays?
MrgX1 ag: inactive; MrgX1 antag: inactive; MrgX1 PAM: inactive; RGS4 act: inactive; RGS4 block: inactive

Results for CC(NC(=O)COc1ccccc1Cl)c1ccccc1 (stereo not drawn) ?
MrgX1 ag: inactive; MrgX1 antag: inactive; MrgX1 PAM: 7.2*; RGS4 act: inactive; RGS4 block: inactive; MrgX1 PAM conf: inactive; HEK293 Ca flux: inactive; HEK293 Ca counter: inactive; HEK293 Ca cntr2: inactive

Results for O=C1c2cccc(OCC(=O)N3CCCc4ccccc43)c2CCN1Cc1cccnc1 ?
MrgX1 ag: inactive; MrgX1 antag: inactive; MrgX1 PAM: 18*; RGS4 act: inactive; RGS4 block: inactive; MrgX1 PAM conf: inactive; HEK293 Ca flux: inactive; HEK293 Ca counter: inactive; HEK293 Ca cntr2: inactive

How did CCOCc1cc(CN2CCC(CCC(=O)NC3CC3)CC2)ccc1OC do in these assays?
MrgX1 ag: inactive; MrgX1 antag: inactive; MrgX1 PAM: inactive; RGS4 act: inactive; RGS4 block: inactive

What do the screens show for `CCOC(=O)c1c(-c2ccccc2)nc2ccc(C)cn12`?
MrgX1 ag: inactive; MrgX1 antag: inactive; MrgX1 PAM: 9.5*; RGS4 act: inactive; RGS4 block: inactive; MrgX1 PAM conf: inactive; HEK293 Ca flux: inactive; HEK293 Ca counter: inactive; HEK293 Ca cntr2: inactive

Results for O=C(CCl)Nc1cccc(S(=O)(=O)NC2=NCCC2)c1 ?
MrgX1 ag: inactive; MrgX1 antag: inactive; MrgX1 PAM: 7.9*; RGS4 act: inactive; RGS4 block: inactive; MrgX1 PAM conf: inactive; HEK293 Ca flux: inactive; HEK293 Ca counter: inactive; HEK293 Ca cntr2: inactive

Results for N#CCN1CCN(CC(=O)Nc2cccc3ccccc23)CC1 ?
MrgX1 ag: inactive; MrgX1 antag: inactive; MrgX1 PAM: inactive; RGS4 act: inactive; RGS4 block: inactive

Results for COC(=O)c1ccc(N2C(=O)CC(Sc3n[nH]c(C)n3)C2=O)cc1 (stereo not drawn) ?
MrgX1 ag: inactive; MrgX1 antag: inactive; MrgX1 PAM: 7.8*; RGS4 act: inactive; RGS4 block: inactive; MrgX1 PAM conf: inactive; HEK293 Ca flux: inactive; HEK293 Ca counter: inactive; HEK293 Ca cntr2: inactive

What do the screens show for `COc1ccc(CN(C(=O)CSc2nnc(-c3ccc(F)cc3)o2)c2ccc(F)cc2)cc1`?
MrgX1 ag: inactive; MrgX1 antag: inactive; MrgX1 PAM: inactive; RGS4 act: inactive; RGS4 block: inactive

What do the screens show for `COc1ccc(-c2cc(C(=O)Nc3c(F)cc(F)cc3Br)no2)cc1`?
MrgX1 ag: inactive; MrgX1 antag: inactive; MrgX1 PAM: 8.9*; RGS4 act: inactive; RGS4 block: inactive; MrgX1 PAM conf: inactive; HEK293 Ca flux: inactive; HEK293 Ca counter: inactive; HEK293 Ca cntr2: inactive

Results for OC(CNCc1ccc(F)cc1)(c1ccc(F)cc1)c1ccc(F)cc1 ?
MrgX1 ag: inactive; MrgX1 antag: inactive; MrgX1 PAM: inactive; RGS4 act: inactive; RGS4 block: inactive

How did Nc1nc(OCC(F)(F)F)cc(Oc2ccccc2F)n1 do in these assays?
MrgX1 ag: inactive; MrgX1 antag: inactive; MrgX1 PAM: 9.8*; RGS4 act: inactive; RGS4 block: inactive; MrgX1 PAM conf: inactive; HEK293 Ca flux: inactive; HEK293 Ca counter: inactive; HEK293 Ca cntr2: inactive

How did COCCNC(=O)c1ccccc1NC(=O)CSc1ccc(C)cc1 do in these assays?
MrgX1 ag: inactive; MrgX1 antag: inactive; MrgX1 PAM: inactive; RGS4 act: inactive; RGS4 block: inactive

Results for CCOC(=O)c1c(-c2ccccc2)oc2ccc(OCC)cc12 ?
MrgX1 ag: inactive; MrgX1 antag: inactive; MrgX1 PAM: inactive; RGS4 act: inactive; RGS4 block: inactive

Results for CC1=C(C(=O)Nc2ccc(Cl)cc2)C2(CCCCC2)C(C(N)=O)C(=S)N1 (stereo not drawn) ?
MrgX1 ag: inactive; MrgX1 antag: inactive; MrgX1 PAM: 12*; RGS4 act: inactive; RGS4 block: inactive; MrgX1 PAM conf: inactive; HEK293 Ca flux: inactive; HEK293 Ca counter: inactive; HEK293 Ca cntr2: inactive

What do the screens show for `Nc1c2c(nc3ccc(Br)cc13)N(Cc1ccccc1)CC2`?
MrgX1 ag: inactive; MrgX1 antag: inactive; MrgX1 PAM: 8.3*; RGS4 act: inactive; RGS4 block: inactive; MrgX1 PAM conf: inactive; HEK293 Ca flux: inactive; HEK293 Ca counter: inactive; HEK293 Ca cntr2: inactive

What do the screens show for `Cn1cc(SCC(=O)Nc2nc3ccccc3s2)c2ccccc21`?
MrgX1 ag: inactive; MrgX1 antag: inactive; MrgX1 PAM: inactive; RGS4 act: inactive; RGS4 block: inactive

High-throughput results: PubChem, Johns Hopkins Ion Channel Center
